Screening data: PubChem, several laboratories
FAS TE block – FAS thioesterase (human) inhibition; recombinant FAS-TE, OMFH fluorogenic substrate, fluorescence endpoint; inhibition, % at 15 µM; hit rate 0.67% among 360,000; AID 602261;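 active = compounds whose normalised, plate-corrected inhibition of enzyme fluorescence in the single-dose primary screen is 50% or more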
SENP1 inh – SENP1 (human) catalytic domain inhibition; hit rate 0.21% among 360,000; AID 624204; Q9P0U3; recombinant SENP1 catalytic domain, CyPet-SUMO1-YPet FRET cleavage; inhibition, % at 10 µM;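 active = inhibition at least 30% at 10 µM, raw YFP signal under a set limit, fluorescence ratio 0.5 to 1.5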
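Assay system – human recombinant His6-tagged SENP1 catalytic domain enzyme · Input – SENP1 enzyme, 20 pM final · Buffer or medium – Tris pH 8 buffer plus EDTA, NaCl, BME, BSA, NP40, catalase · Schedule – 50 min reaction at room temperature · Technique – FRET read of cyan and yellow fluorescence · Control set – no-enzyme wells low, DMSO-plus-enzyme wells high control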
ADAM10 inh – ADAM10 inhibition, QFRET primary screen. hit rate 0.62% among 370,000. recombinant ADAM10, EDANS/DABCYL FRET peptide cleavage, 3 h. inhibition, % at 7 µM. O14672;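 active = inhibition above a per-campaign cutoff equal to the mean of compounds falling between control-based bounds plus 3 SD, cut at about 20% in these data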
Target sequence (O14672 214-748 limits assumed): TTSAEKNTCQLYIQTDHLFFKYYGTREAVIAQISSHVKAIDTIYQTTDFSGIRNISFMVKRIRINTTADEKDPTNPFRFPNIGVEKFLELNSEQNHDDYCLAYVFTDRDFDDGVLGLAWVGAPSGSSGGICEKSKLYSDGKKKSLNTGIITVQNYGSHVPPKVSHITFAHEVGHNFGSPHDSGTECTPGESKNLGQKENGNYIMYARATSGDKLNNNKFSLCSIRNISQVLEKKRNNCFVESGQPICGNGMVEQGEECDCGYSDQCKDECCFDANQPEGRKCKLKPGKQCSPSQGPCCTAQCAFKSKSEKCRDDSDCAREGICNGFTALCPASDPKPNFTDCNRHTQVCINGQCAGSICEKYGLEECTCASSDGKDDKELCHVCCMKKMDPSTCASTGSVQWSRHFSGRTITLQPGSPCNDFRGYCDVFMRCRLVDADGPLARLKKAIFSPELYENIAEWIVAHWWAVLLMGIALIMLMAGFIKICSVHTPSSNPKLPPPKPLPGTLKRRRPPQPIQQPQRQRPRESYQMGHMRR
ADAM17 inh – ADAM17 inhibition, QFRET primary screen. P78536. recombinant ADAM17, EDANS/DABCYL FRET peptide cleavage. inhibition, % at 6.95 µM. hit rate 0.83% among 370,000. AID 720648;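 active = inhibition above the mean of compounds lying between control limits plus 3 SD, set per campaign, cut at about 8.5% in these data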
ADAM10 confirm – confirmation of inhibitors of human ADAM10 | ADAM10 QFRET peptide cleavage, EDANS fluorescence | shares compounds with ADAM10 inh | hit rate 1% among 2,100 | inhibition, % at 6.95 µM | AID 743208;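 active = inhibition above about 20% chosen separately for each screening run, limit read from the data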
ADAM17 ctr – counter-screen for ADAM10 exosite inhibitors: inhibitors of human ADAM17 | ADAM17 QFRET peptide cleavage, EDANS fluorescence | AID 743214 | shares compounds with ADAM10 inh | hit rate 0.5% among 2,100 | inhibition, % at 6.95 µM;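 active = mean triplicate inhibition above the solvent-only control wells' mean plus 3 SD, cut at about 12% in these data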
Large screens that a line does not name were inactive (follow-up assays come after a bar, where shown). Sampled rows, rich in hits. Any-hit rate of the full collection: about 1.9%.

COC(=O)[C@H](CC(C)C)N(CCc1cn(Cc2ccccc2)nn1)S(=O)(=O)c1ccc(F)cc1Br	none (no result: FAS TE block, SENP1 inh)
CCOc1cccc(C(=O)Nc2ccc(N(CC)CC)cc2)c1	ADAM10 inh 26.9 | ADAM10 confirm inactive | ADAM17 ctr inactive
CCc1nnn2c1Cn1c3ccccc3c(=O)n1[C@@H](C)C2	none (no result: FAS TE block, SENP1 inh)
O=C(O)c1cccc(NC(=S)N/N=C/c2ccccc2OCc2ccc(Br)cc2)c1	ADAM10 inh 22.9 | ADAM10 confirm inactive | ADAM17 ctr inactive
O=C(O)c1ccccc1/C=N/NC(=S)NC1CCCCC1	ADAM10 inh 23.0 | ADAM10 confirm inactive | ADAM17 ctr inactive
O=C(NC(C(=O)N/N=C/c1cccc2ccccc12)c1n[nH]c(=O)c2ccccc12)c1ccccc1 (configuration not stated)	ADAM10 inh 21.9 | ADAM10 confirm inactive | ADAM17 ctr inactive
Cc1noc(C)c1COc1cccc(C(=O)Nc2ccc3c(c2)OCO3)c1	none
Nc1[nH]c2cc(C(F)(F)F)ccc2c1C(=O)N1CCN(CCc2ccccc2)CC1	none (no result: FAS TE block, SENP1 inh)
Cc1ccccc1CN(c1ccc(C(=O)Nc2ccccc2C(=O)NCc2ccco2)cc1)S(C)(=O)=O	ADAM10 inh 25.9 | ADAM10 confirm 19.9 | ADAM17 ctr inactive
COc1ccccc1Nc1ccc(NC(=O)c2cccc([N+](=O)[O-])c2C)cc1	ADAM10 inh 34.8 | ADAM10 confirm inactive | ADAM17 ctr inactive
FC(F)C(F)(F)C(F)(F)C(F)(F)c1cc(-c2ccccc2)n[nH]1	ADAM10 inh 23.4 | ADAM10 confirm inactive | ADAM17 ctr inactive
O=C(NN1C(=O)c2ccccc2NC1c1ccc([N+](=O)[O-])o1)c1ccc([N+](=O)[O-])cc1 (configuration not stated)	none
COc1ccc(CC(=O)N(C)Cc2ccc(Cl)cc2)cc1S(=O)(=O)N1CCOCC1	none
C#CCCN([C@H](C(=O)OC)C(C)C)S(=O)(=O)c1ccccc1Br	none (no result: FAS TE block, SENP1 inh)
CCCCNC(=O)C[C@H]1C[C@@]2(C(=O)OC)C(=C[C@H](C3CCCC3)O[C@@H]2C)N(Cc2cccc3ccccc23)C1=O	ADAM10 inh 24.2 (no result: FAS TE block, SENP1 inh) | ADAM10 confirm inactive | ADAM17 ctr inactive
CC(C)(C)OC(=O)N1CCC2CCN(S(C)(=O)=O)CC21 (configuration not stated)	none (no result: FAS TE block, SENP1 inh)
Cc1ccccc1CN1CCCCC(NC(=O)Nc2ccccc2)C1=O (configuration not stated)	none (no result: FAS TE block, SENP1 inh)
Cc1onc(-c2ccc(Cl)cc2)c1-c1ccn(S(=O)(=O)c2ccccc2Cl)n1	none (no result: FAS TE block, SENP1 inh)
S=c1[nH]nc(CSc2nc3ccccc3s2)o1	ADAM10 inh 25.2 | ADAM10 confirm inactive | ADAM17 ctr inactive
Oc1cc2c(cc1C(c1ccc(Cl)c(Cl)c1)N1CCCC1)OCO2 (configuration not stated)	ADAM10 inh 27.1 | ADAM10 confirm inactive | ADAM17 ctr inactive
O=C(OCc1c(F)cccc1Cl)c1cc([N+](=O)[O-])ccc1N1CCOCC1	none
Cn1cccc1C(=O)N1CCN(S(=O)(=O)c2ccc(C(C)(C)C)cc2)CC1	none (no result: FAS TE block, SENP1 inh)
C[C@H](CO)N1C[C@H](C)[C@@H](CN(C)C(=O)Nc2ccc3c(c2)OCO3)Oc2c(NC(=O)C3CCCCC3)cccc2C1=O	none
O=C(NCc1ccccc1)N1CCN(Cc2nc3ccccc3c(=O)[nH]2)CC1	none (no result: FAS TE block, SENP1 inh)
COc1ccc(/C=C2\CC3(OC(=O)C4CCCC4)CCCN2C3)cc1 (configuration not stated)	none (no result: FAS TE block, SENP1 inh)
CC(C)CN1CN2Cc3cc(F)ccc3C2CS1(=O)=O (configuration not stated)	none (no result: FAS TE block, SENP1 inh)
CC(C)[C@@H](CO)NS(=O)(=O)c1ccc(Br)cc1F	none
CCCCN1C(=O)N2Cc3ccc(C)cc3C2CS1(=O)=O (configuration not stated)	none (no result: FAS TE block, SENP1 inh)
O=S1(=O)c2ccc(N3CCSCC3)cc2Oc2ccccc2CN1Cc1cn(Cc2ccc(C(F)(F)F)cc2)nn1	ADAM10 inh 19.9 (no result: FAS TE block, SENP1 inh) | ADAM10 confirm inactive | ADAM17 ctr inactive
NNC(=O)Nc1cccc(C(F)(F)F)c1	none
COc1ccc(NC(=O)c2ccc(-c3ccccc3)cc2)cc1NS(=O)(=O)c1ccc(F)cc1	ADAM10 inh 24.2 | ADAM10 confirm 30.8 | ADAM17 ctr inactive
CC1CCN(CCCNS(=O)(=O)c2cc3c(cc2Br)CCN3C(=O)C2CC2)CC1	none (no result: FAS TE block, SENP1 inh)
CCN(c1ccccc1)S(=O)(=O)c1ccc(Cl)c(NC(=O)CSc2ncn[nH]2)c1	ADAM10 inh 22.7 | ADAM10 confirm inactive | ADAM17 ctr inactive
COC(=O)[C@]12C[C@H](CC(=O)N3CCCCC3)C(=O)N(CCc3ccc(OC)c(OC)c3)C1=C[C@H](COCc1ccccc1)O[C@@H]2C	ADAM10 inh 58.3 (no result: FAS TE block, SENP1 inh) | ADAM10 confirm inactive | ADAM17 ctr inactive
COc1cccc(-c2cc(C(=O)N3CC4(C)CC3CC(C)(C)C4)no2)c1 (configuration not stated)	none
CC1(C)CC2CC(C)(CN2C(=O)c2cc(-c3ccc(O)cc3)on2)C1 (configuration not stated)	ADAM10 inh 22.5 | ADAM10 confirm inactive | ADAM17 ctr inactive
COc1ccccc1C1=NC(c2ccc(C)cc2)N=C1C (configuration not stated)	ADAM10 inh 95.4 | ADAM10 confirm inactive | ADAM17 ctr inactive
O=C(CSc1nnc(COc2ccc(F)cc2)o1)N1c2ccccc2CCc2ccccc21	ADAM10 inh 20.1 | ADAM10 confirm inactive | ADAM17 ctr inactive
Cc1cnc(C(=O)Nc2cccc3ncccc23)cn1	none
CC(C)Oc1ccc(CC(=O)NNC(=S)Nc2ccccc2)cc1	ADAM10 inh 27.3 | ADAM10 confirm inactive | ADAM17 ctr inactive
CC(=O)Nc1ccc(NC(=O)CSc2ncnc3sc(C)c(C)c23)cc1	none
CCCNC(=O)c1cc(C2CCCCN2S(=O)(=O)c2ccccc2)on1 (configuration not stated)	ADAM10 inh 83.8 | ADAM10 confirm inactive | ADAM17 ctr inactive
